{"source": "ChEMBL document CHEMBL1795307", "about": "“Synthesis and anti-inflammatory activity of some novel 3-phenyl-N-[3-(4-phenylpiperazin-1yl)propyl]-1H-pyrazole-5-carboxamide derivatives” (2011)", "type_in_all_cases": "functional", "key": {"[1]": {"test_system": "Rattus norvegicus", "assay": "Antiinflammatory activity against carrageenan-induced paw edema in rat at 100 mg/kg, po administered 1 hr before carrageenan challenge measured after 1 hr relative to control", "procedure,_shortened": "(§1)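 Rats of either sex (130–180 g), fasted ≥16 h with water available, six per group. Compound given orally in 1% CMC solution 1 h before 0.1 mL of 1% carrageenan suspension injected into hind paw; controls received vehicle. Paw volume read by mercury-displacement plethysmometer before and 1, 2, 3, 4 h after carrageenan. Percent inhibition from mean paw-volume increase versus control.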"}, "[2]": {"test_system": "Rattus norvegicus", "assay": "Antiinflammatory activity against carrageenan-induced paw edema in rat at 100 mg/kg, po administered 1 hr before carrageenan challenge measured after 4 hrs relative to control", "procedure,_shortened": "as §1"}, "[3]": {"test_system": "Rattus norvegicus", "assay": "Antiinflammatory activity against carrageenan-induced paw edema in rat at 100 mg/kg, po administered 1 hr before carrageenan challenge measured after 2 hrs relative to control", "procedure,_shortened": "as §1"}, "[4]": {"test_system": "Rattus norvegicus", "assay": "Antiinflammatory activity against carrageenan-induced paw edema in rat at 100 mg/kg, po administered 1 hr before carrageenan challenge measured after 3 hrs relative to control", "procedure,_shortened": "as §1"}}}
{"compound": "Cc1cccc(-c2cc(C(=O)NCCCN3CCN(c4ccccc4)CC3)[nH]n2)c1", "values": [{"measurement": "Activity", "setting": "[1]", "value": 60.5, "unit": "%"}, {"measurement": "Activity", "setting": "[2]", "value": 70, "unit": "%"}, {"measurement": "Activity", "setting": "[3]", "value": 65.2, "unit": "%"}, {"measurement": "Activity", "setting": "[4]", "value": 70.6, "unit": "%"}]}
{"compound": "COc1ccc(-c2cc(C(=O)NCCCN3CCN(c4ccccc4)CC3)[nH]n2)cc1", "values": [{"measurement": "Activity", "setting": "[1]", "value": 55.2, "unit": "%"}, {"measurement": "Activity", "setting": "[2]", "value": 70, "unit": "%"}, {"measurement": "Activity", "setting": "[3]", "value": 69.4, "unit": "%"}, {"measurement": "Activity", "setting": "[4]", "value": 75, "unit": "%"}]}
{"compound": "Cc1ccc(-c2cc(C(=O)NCCCN3CCN(c4ccccc4)CC3)[nH]n2)cc1", "values": [{"measurement": "Activity", "setting": "[1]", "value": 60.5, "unit": "%"}, {"measurement": "Activity", "setting": "[2]", "value": 63.3, "unit": "%"}, {"measurement": "Activity", "setting": "[3]", "value": 55.5, "unit": "%"}, {"measurement": "Activity", "setting": "[4]", "value": 67.3, "unit": "%"}]}
{"compound": "COc1cccc(-c2cc(C(=O)NCCCN3CCN(c4ccccc4)CC3)[nH]n2)c1", "values": [{"measurement": "Activity", "setting": "[1]", "value": 52.6, "unit": "%"}, {"measurement": "Activity", "setting": "[2]", "value": 64.4, "unit": "%"}, {"measurement": "Activity", "setting": "[3]", "value": 62.5, "unit": "%"}, {"measurement": "Activity", "setting": "[4]", "value": 65.2, "unit": "%"}]}
{"compound": "CC(C)Cc1ccc(C(C)C(=O)O)cc1", "note": "(stereo unspecified) [IBUPROFEN]", "values": [{"measurement": "Activity", "setting": "[1]", "value": 42.1, "unit": "%"}, {"measurement": "Activity", "setting": "[2]", "value": 63.3, "unit": "%"}, {"measurement": "Activity", "setting": "[4]", "value": 72.8, "unit": "%"}]}
{"compound": "O=C(NCCCN1CCN(c2ccccc2)CC1)c1cc(-c2cccc([N+](=O)[O-])c2)n[nH]1", "values": [{"measurement": "Activity", "setting": "[1]", "value": 67, "unit": "%"}, {"measurement": "Activity", "setting": "[2]", "value": 75.5, "unit": "%"}, {"measurement": "Activity", "setting": "[3]", "value": 75, "unit": "%"}, {"measurement": "Activity", "setting": "[4]", "value": 78, "unit": "%"}]}
{"compound": "O=C(NCCCN1CCN(c2ccccc2)CC1)c1cc(-c2ccc([N+](=O)[O-])cc2)n[nH]1", "values": [{"measurement": "Activity", "setting": "[1]", "value": 53.9, "unit": "%"}, {"measurement": "Activity", "setting": "[2]", "value": 72.2, "unit": "%"}, {"measurement": "Activity", "setting": "[3]", "value": 75.6, "unit": "%"}, {"measurement": "Activity", "setting": "[4]", "value": 76, "unit": "%"}]}
{"compound": "O=C(NCCCN1CCN(c2ccccc2)CC1)c1cc(-c2ccccc2)n[nH]1", "values": [{"measurement": "Activity", "setting": "[1]", "value": 47.3, "unit": "%"}, {"measurement": "Activity", "setting": "[2]", "value": 58.8, "unit": "%"}, {"measurement": "Activity", "setting": "[3]", "value": 55.5, "unit": "%"}, {"measurement": "Activity", "setting": "[4]", "value": 61.9, "unit": "%"}]}
